Shown are actives, neighbours in structure and some others; about 1.7% of the full set was active somewhere.
IDE cell activ: IDE (human) activation, cell-based. HEK cells, FAbeta-B cleavage, fluorescence polarization; 0% vehicle, 100% cell-free pure enzyme wells. P14735. 340,000 tested, 0.073% active. activation, % at 5.96 µM. AID 493087;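 active = activation above the mean of all tested compounds plus 3 SD, set per screening campaign, cut at about 17% in these data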
HNF4A DNA FP: change in binding of human HNF4 alpha to DNA. AID 1224865. HNF4a-FITC DNA binding, fluorescence polarization, 1 h. activity change, % at 10 µM. 360,000 tested, 0.3% active; in the data active = activity change above about 30%, passing the limit was not always enough
IDE cell inh: inhibitors of human insulin-degrading enzyme in cells. P14735. 320,000 tested, 0.41% active. HEK cells, FAbetaB cleavage, fluorescence polarization. inhibition, % at 5.59 µM;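 active = percent inhibition above the average of all tested compounds plus 3 SD, set per screening campaign, cut at about 16% in these data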;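 note: IDE supplied by intact live HEK cells; FP after avidin binding of uncleaved biotin substrate so inhibition keeps polarization high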
Rpn11 inh: blocks the human proteasome subunit Rpn11; O00487; human 26S proteasome, Ub4-pepOG fluorescence polarization; 20S core pre-blocked with epoxomicin; calls only at 20 µM; 360,000 tested, 0.59% active; AID 588493;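 active = inhibition at 20 µM, scaled to each plate's controls, above about 33%, limit read from the data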
CSN deneddyl inh: CSN deneddylation inhibition; AID 651999; Purified CSN, SCF-Nedd8-OG deneddylation, fluorescence polarization; inhibition, % at 12.5 µM; 360,000 tested, 0.38% active; Q92905;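 active = pattern-corrected inhibition above about 35%, with an unprinted fluorescence ratio check between 0.5 and 1.5, limit read from the data, passing the limit was not always enough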
Target sequence (Q92905 whole entry, looked up, one chain of several): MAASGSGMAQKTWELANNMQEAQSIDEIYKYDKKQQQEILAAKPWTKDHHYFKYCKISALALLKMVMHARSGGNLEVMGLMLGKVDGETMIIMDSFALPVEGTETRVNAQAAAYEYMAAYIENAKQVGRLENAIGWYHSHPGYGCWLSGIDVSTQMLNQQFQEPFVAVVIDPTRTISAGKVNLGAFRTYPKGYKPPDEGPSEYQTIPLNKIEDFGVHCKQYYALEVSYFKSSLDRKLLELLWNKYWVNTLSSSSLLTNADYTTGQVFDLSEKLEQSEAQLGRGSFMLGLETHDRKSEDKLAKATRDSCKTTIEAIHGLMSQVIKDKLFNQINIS
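Assay system: purified human Csn5 enzyme expressed in HEK293T cells; Input: 0.24 nM Csn5 enzyme, final concentration; Reagent: 10 nM SCFSkp2-Nedd8OG; Compound dosing: 12.5 µM single point; Times: reaction 90 min, room temperature; Technique: fluorescence polarization readout.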
TPT1 inhibitor: inhibitors of Candida albicans tRNA 2'-phosphotransferase TPT1; recombinant caTPT1, FP RNA substrate dephosphorylation; inhibition, % at 5 µM; 300,000 tested, 0.81% active;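 active = inhibition above the mean of all tested compounds plus 3 SD, set per screening campaign, cut at about 24% in these data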
caTPT1 confirm: confirmation of Candida albicans TPT1 inhibitors; shares compounds with TPT1 inhibitor; inhibition, % at 5 µM; 2,400 tested, 74% active; recombinant caTPT1, fluorescence polarization, RNase T1 coupled;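 active = inhibition above the primary screen limit, the mean inhibition of all tested compounds plus 3 SD, cut at about 25% in these data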
RNase T1 counter: blocks Aspergillus oryzae RNase T1, a TPT1 counter-screen. inhibition, % at 5 µM. shares compounds with TPT1 inhibitor. 2,400 tested, 83% active. RNase T1 cleavage, fluorescence polarization, 1536-well. AID 2153;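 active = inhibition above the solvent-only control well mean plus 3 SD, limit set per screening run, cut at about 23% in these data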;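 note: inhibitors block cleavage so intact labeled substrate keeps polarization high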
Target sequence (P00651 whole entry, looked up): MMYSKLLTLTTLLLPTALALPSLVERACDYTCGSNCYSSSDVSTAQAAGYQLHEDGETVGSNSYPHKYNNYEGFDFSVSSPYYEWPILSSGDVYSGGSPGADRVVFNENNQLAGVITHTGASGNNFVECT
IDE inh confirm: confirmation of human insulin-degrading enzyme inhibitors in cells. AID 435028. inhibition, % at 5.59 µM. 1,200 tested, 51% active. shares compounds with IDE cell inh. HEK cells, FAbetaB cleavage, fluorescence polarization;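 active = mean inhibition across triplicate wells above the cutoff set by the earlier primary insulin-degrading enzyme screen, cut at about 16% in these data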
HEK cytotox: counter-screen for IDE inhibitors: cytotoxicity in HEK cells | AID 449730 | shares compounds with IDE cell inh | inhibition, % at 5.59 µM | 1,200 tested, 28% active | HEK293 cytotoxicity, ATP luminescence; in the data active = inhibition above about 22%
Rpn11 inh conf: confirmation of human proteasome Rpn11 inhibitors; purified human 26S proteasome, Ub4-pepOG fluorescence polarization; proteasome pretreated with epoxomicin; AID 602318; 1,900 tested, 29% active; inhibition, % at 20 µM; shares compounds with Rpn11 inh
MMP-2 inh: MMP-2 (human) inhibition counter-screen; shares compounds with Rpn11 inh; recombinant MMP-2, FRET peptide cleavage fluorescence; inhibition, % at 20 µM; 1,900 tested, 4% active; AID 602330;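 note: human MMP-2 activated beforehand with APMA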
Thrombin FP: thrombin (bovine) inhibition counter-screen | shares compounds with Rpn11 inh | bovine thrombin cleavage of Ub4-pepOG, fluorescence polarization | inhibition, % at 20 µM | 1,900 tested, 13% active;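 active = mean inhibition at least 40% at 20 µM, or signal 3 deviations below plate average, so some actives read negative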
Hits are given with their value; - = inactive; . = not tested or not shown; + = active, no number. Cut-off read from the data, not from the text of the source, unless noted: active = inhibition above about 40%; inactive = the rest.

SMILES | IDE cell activ | HNF4A DNA FP | IDE cell inh | Rpn11 inh | CSN deneddyl inh | TPT1 inhibitor | caTPT1 confirm | RNase T1 counter | Rpn11 inh conf | MMP-2 inh | Thrombin FP | others
CC(OC(=O)/C(C#N)=C/c1ccc(N(C)C)cc1)C(=O)N(C)Cc1ccccc1 (configuration not stated) | - | - | 30 | . | - | 107 | 115 | 114 | . | . | . | IDE inh confirm=37;HEK cytotox=-
O=C(NN=C1CCCCCC1)c1cc2ccccc2cc1O | - | - | - | - | - | - | . | . | . | . | .
O=c1/c(=C\c2ccc(O)cc2)sc2n1C(c1ccccc1)C(c1ccccc1)=NN=2 (configuration not stated) | - | 41 | 19 | + | - | 62 | 65 | 76 | 95 | - | 86 | IDE inh confirm=141;HEK cytotox=-
COc1ccccc1CNc1nc(-c2cc(C)n(C)c2C)cs1 | - | - | . | - | - | . | . | . | . | . | .
Cc1cc(C)nc(SCC(=O)Nc2ccc(N3CCOCC3)cc2)n1 | - | - | - | - | - | - | . | . | . | . | .
COc1ccc(NC(=O)/C(C#N)=C/c2ccc(Br)o2)cc1 | - | - | - | - | - | - | . | . | . | . | .
CCOC(=O)c1ccc(Oc2nc(SC)nc(N(C)C)n2)cc1 | - | - | - | - | - | - | . | . | . | . | .
N#CCOc1ccccc1/C=C/c1nc2ccccc2c(=O)[nH]1 | - | - | - | - | - | - | . | . | . | . | .
O=c1[nH]c(CSc2nc3ccccc3s2)nc2ccccc12 | - | - | - | - | - | - | . | . | . | . | .
Cc1cc(=O)[nH]c(N/N=C/c2c(O)n(-c3ccccc3)c(=O)c3ccccc23)n1 | - | - | - | + | - | 36 | 32 | 39 | 43 | - | -
O=C(NCC1CC1)c1cccc2c1C(=O)c1ccc(N3CCCC3)cc1S2(=O)=O | - | - | - | . | - | . | . | . | . | . | .
CCOC(=O)c1c(-c2ccc(F)cc2)csc1/N=C/N(C)C | - | - | - | - | - | - | . | . | . | . | .
Nc1c(C(=O)O)sc2nc(-c3ccc(F)cc3)cc(-c3ccccc3)c12 | - | - | - | + | - | 29 | - | 22 | - | - | -
COc1ccccc1/C=C/C=C1N=C(/C=C/c2ccc(Cl)cc2)OC/1=O | - | - | - | + | - | 40 | 124 | 124 | - | - | -
COc1ccc(/C=C2\Oc3cc(OCC(=O)N4CCC[C@H]4C(=O)O)ccc3C2=O)c(OC)c1 | - | - | - | + | - | 35 | 81 | 91 | 142 | - | 87
CCNC(=O)N1CCC(n2nccc2NC(=O)CCOc2ccccc2)CC1 | - | - | - | - | - | - | . | . | . | . | .
CC(C)c1ccc2c(c1)C1Cc3ccccc3C1N2 (configuration not stated) | - | - | - | + | - | 29 | - | 22 | - | - | -
Cc1ccccc1N1C(=O)C(Cc2ccc(F)cc2)S/C1=C(\C#N)C(N)=O (configuration not stated) | . | - | - | + | - | 26 | - | - | - | - | -
COc1ccc(CCNC(=O)c2c(C)nn(CC(C)C)c2Cl)cc1 | - | - | - | - | - | - | . | . | . | . | .
CCOC(=O)/C(=C\C=C1/Sc2cc(OCC)c(OCC)cc2N1CC)C(C)=O | - | - | 127.8 | . | - | 147.3 | 122.8 | 123.0 | . | . | . | IDE inh confirm=40.8;HEK cytotox=34.6
O=C(NN1C(=O)/C(=C/C=C/c2ccccc2)SC1=S)c1ccncc1 | - | 79 | 25 | + | - | 131 | 35 | 47 | - | - | - | IDE inh confirm=-;HEK cytotox=-
COC(=O)c1ccccc1NC(=O)c1ccc(-c2ccc(Br)cc2)o1 | - | - | - | - | - | - | . | . | . | . | .
CN1/C(=C\C(=O)Nc2ccc(Cl)cc2)C(C)(C)c2ccccc21 | - | - | - | - | - | - | . | . | . | . | .
CCCCCC1NC(=O)NC1CCCCCC(=O)O (configuration not stated) | - | - | - | - | - | - | . | . | . | . | .
CC(=O)N1CCN(S(=O)(=O)c2cccc(C(=O)OCc3ccc(F)cc3)c2)CC1 | . | - | . | - | - | . | . | . | . | . | .
SMILES | IDE cell activ | HNF4A DNA FP | IDE cell inh | Rpn11 inh | CSN deneddyl inh | TPT1 inhibitor | caTPT1 confirm | RNase T1 counter | Rpn11 inh conf | MMP-2 inh | Thrombin FP | others
Cc1ccccc1Nc1cccc2nonc12 | - | - | - | + | - | 37 | 42 | 54 | - | - | -
COc1cc(/C=C(\C#N)C(=O)N2CCc3ccccc32)ccc1O | - | - | - | + | - | 36 | 71 | 76 | - | - | -
O=C(Cn1cc(C(=O)COc2ccccc2)c2ccccc21)NCc1ccco1 | - | - | - | + | - | 34 | 26 | 38 | 60 | - | -
OCCCn1c(C2CCCN2c2nc(-c3ccc(Cl)cc3)cs2)nc2cc(Cl)c(Cl)cc21 (configuration not stated) | - | - | - | - | - | - | . | . | . | . | .
Cc1ccc(/C=C2\SC(N3CCCC3)=NC2=O)cc1 | . | . | - | . | . | - | . | . | . | . | .
Cc1nnc(C)c2c(C)n(-c3ccccc3)c(C)c12 | - | - | . | - | - | . | . | . | . | . | .
O=C(NN1C(=O)/C(=C/C=C/c2ccco2)SC1=S)c1ccncc1 | . | - | - | + | - | 86 | 58 | 36 | 123 | 55 | 54
COc1cc(/C=C(\C#N)C(=O)Nc2ccc3c(c2)OCCO3)ccc1O | - | - | - | + | - | 57 | 71 | 77 | - | - | -
COc1ccc2c(C)cc(SCC(=O)N3CCOCC3)nc2c1 | - | - | - | + | - | 73 | 61 | 73 | 41 | - | -

Source: PubChem (several laboratories)
